Screens deposited in PubChem BioAssay by several laboratories.
CSN deneddyl inh = blocks human CSN-mediated cullin deneddylation; Q92905; Purified CSN, SCF-Nedd8-OG deneddylation, fluorescence polarization; inhibition, % at 12.5 µM; hit rate 0.38% among 360,000; AID 651999;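 active means pattern-corrected inhibition above about 35%, with an unprinted fluorescence ratio check between 0.5 and 1.5, limit read from the data, passing the limit was not always enough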;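 further: 0% = enzyme with substrate and 100% = substrate without enzyme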
Target sequence (Q92905 whole entry, looked up, one chain of several): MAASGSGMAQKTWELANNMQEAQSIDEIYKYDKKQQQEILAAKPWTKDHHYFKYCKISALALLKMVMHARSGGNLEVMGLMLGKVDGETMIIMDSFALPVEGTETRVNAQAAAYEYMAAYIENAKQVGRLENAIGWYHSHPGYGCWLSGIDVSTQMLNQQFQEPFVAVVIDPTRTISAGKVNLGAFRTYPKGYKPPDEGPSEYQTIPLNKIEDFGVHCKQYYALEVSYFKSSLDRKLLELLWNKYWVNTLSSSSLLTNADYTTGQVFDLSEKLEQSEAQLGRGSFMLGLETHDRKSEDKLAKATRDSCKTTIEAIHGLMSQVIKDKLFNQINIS
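Detection – fluorescence polarization · System – HEK293T-derived human Csn5 enzyme · Controls – substrate-only high control, full reaction low control · Timing – 90 min, room temperature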
SUMO HTRF inh = inhibitors of human SUMOylation (UBC9); P63279; HTRF SUMOylation assay, SAE1/SAE2 + UBC9, in vitro; inhibition, % at 35 µM; hit rate 0.36% among 290,000; AID 2006; in the data active means inhibition above about 50%, passing the limit was not always enough
TPT1 inh = inhibitors of Candida albicans tRNA 2'-phosphotransferase TPT1. recombinant caTPT1, FP RNA substrate dephosphorylation. inhibition, % at 5 µM. hit rate 0.81% among 300,000;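 active means inhibition above the mean of all tested compounds plus 3 SD, set per screening campaign, cut at about 24% in these data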;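 further: plate controls were DMSO alone for no effect and ferristatin control at 100 nM for full effect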
Rpn11 block = inhibitors of human proteasome Rpn11; human 26S proteasome, Ub4-pepOG fluorescence polarization; 20S core pre-blocked with epoxomicin; O00487; hit rate 0.59% among 360,000; calls only at 20 µM;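 active means inhibition at 20 µM, scaled to each plate's controls, above about 33%, limit read from the data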
Target sequence (O00487 whole entry, looked up): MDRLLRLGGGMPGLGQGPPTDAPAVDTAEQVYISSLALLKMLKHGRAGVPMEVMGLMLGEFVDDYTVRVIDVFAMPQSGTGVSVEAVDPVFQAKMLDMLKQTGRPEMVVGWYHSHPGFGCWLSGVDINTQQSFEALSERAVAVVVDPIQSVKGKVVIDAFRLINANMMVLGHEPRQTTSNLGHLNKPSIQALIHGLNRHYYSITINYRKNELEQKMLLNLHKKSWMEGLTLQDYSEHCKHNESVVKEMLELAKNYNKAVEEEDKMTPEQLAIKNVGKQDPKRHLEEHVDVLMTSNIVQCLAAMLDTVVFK
HNF4A DNA FP = change in binding of human HNF4 alpha to DNA; hit rate 0.3% among 360,000; AID 1224865; HNF4a-FITC DNA binding, fluorescence polarization, 1 h; P41235; activity change, % at 10 µM; in the data active means activity change above about 30%, passing the limit was not always enough
SENP1 FRET inh = blocks the human SENP1 SUMO protease catalytic domain; Q9P0U3; recombinant SENP1 catalytic domain, CyPet-SUMO1-YPet FRET cleavage; inhibition, % at 10 µM; hit rate 0.21% among 360,000; AID 624204;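 active means inhibition at least 30% at 10 µM, raw YFP signal under a set limit, fluorescence ratio 0.5 to 1.5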;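 further: 0% = enzyme with DMSO and 100% = no enzyme wells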
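material = recombinant human SENP1 catalytic domain, His6-tagged | quantity = 20 pM enzyme | reagent = 25 nM SUMO1 FRET substrate | compound dosing = 10 µM single point, 0.5% DMSO | timing = 50 min enzyme reaction, room temperature, light-protected | detection = FRET, CFP and YFP emission | control set = no-enzyme low, enzyme-DMSO high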
caTPT1 confirm = TPT1 (C. albicans) inhibition, confirmation. shares compounds with TPT1 inh. recombinant caTPT1, fluorescence polarization, RNase T1 coupled. inhibition, % at 5 µM. hit rate 74% among 2,400;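 active means inhibition above the primary screen limit, the mean inhibition of all tested compounds plus 3 SD, cut at about 25% in these data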
RNase T1 counter = RNase T1 inhibition in TPT1 counter-screen; RNase T1 cleavage, fluorescence polarization, 1536-well; inhibition, % at 5 µM; AID 2153; hit rate 83% among 2,400; shares compounds with TPT1 inh;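 active means inhibition above the solvent-only control well mean plus 3 SD, limit set per screening run, cut at about 23% in these data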;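 further: plate controls were DMSO wells with enzyme for no effect and wells without RNase T1 for full effect; inhibitors block cleavage so intact labeled substrate keeps polarization high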
Rpn11 inh conf = Rpn11 inhibition confirmation, single concentration; shares compounds with Rpn11 block; purified human 26S proteasome, Ub4-pepOG fluorescence polarization; proteasome pretreated with epoxomicin; inhibition, % at 20 µM; hit rate 29% among 1,900; AID 602318
MMP-2 counter-1 = counter-screen for RPN11 inhibitors: inhibition of human MMP-2; hit rate 4% among 1,900; shares compounds with Rpn11 block; AID 602330; inhibition, % at 20 µM; recombinant MMP-2, FRET peptide cleavage fluorescence;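 further: human MMP-2 activated beforehand with APMA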
Thrombin FP = counter-screen for RPN11 inhibitors: inhibition of bovine thrombin; inhibition, % at 20 µM; bovine thrombin cleavage of Ub4-pepOG, fluorescence polarization; AID 602333; hit rate 13% among 1,900; shares compounds with Rpn11 block;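 active means mean inhibition at least 40% at 20 µM, or signal 3 deviations below plate average, so some actives read negative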;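 further: plate controls were thrombin with DMSO for no effect and buffer wells lacking thrombin for full effect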
SENP1 conf = confirmation of human SENP1 SUMO protease inhibitors; shares compounds with SENP1 FRET inh; inhibition, % at 10 µM; AID 651678; recombinant SENP1, CyPet-SUMO1-YPet FRET cleavage; hit rate 34% among 520; in the data active means inhibition mostly above about 35%, no sharp cut-off; inactive means mostly below about 32%;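 further: 0% = enzyme with DMSO and 100% = no enzyme control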
SENP1 kin conf = SENP1 (human) inhibition, kinetic confirmation. shares compounds with SENP1 FRET inh. recombinant SENP1, CyPet-SUMO1-YPet FRET kinetic cleavage. inhibition, % at 10 µM. hit rate 26% among 520. AID 651690; in the data active means inhibition mostly above about 32%, no sharp cut-off; inactive means mostly below about 29%;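 further: 0% = DMSO with enzyme and 100% = no enzyme substrate only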
CSN deneddyl val = validation of inhibitors of human CSN-mediated cullin deneddylation; shares compounds with CSN deneddyl inh; Csn5 deneddylation of SCF-Nedd8OG, fluorescence polarization, 90 min; inhibition, % at 16.6 µM; hit rate 62% among 540; AID 720654; in the data active means inhibition above about 50%;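 further: 0% = DMSO with enzyme and 100% = no enzyme wells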
MMP-2 counter-2 = MMP-2 (human) inhibition, counter-screen for CSN hits. shares compounds with CSN deneddyl inh. recombinant MMP-2, FRET substrate fluorescence, 60 min. hit rate 33% among 540. inhibition, % at 16.6 µM;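 active means corrected plate-normalized z-score of 5 or more, or -5 or less, or inhibition of 15% or more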;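 further: plate controls were DMSO wells with enzyme for no effect and buffer wells lacking MMP-2 for full effect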
Thrombin cntr = blocks bovine thrombin in a CSN deneddylation counter-screen; inhibition, % at 16.6 µM; hit rate 49% among 540; shares compounds with CSN deneddyl inh; bovine thrombin cleavage of Ub4-pepOG, fluorescence polarization;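 active means inhibition at or above a set limit, with a fluorescence interference ratio between 0.5 and a set maximum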
HNF4a DNA conf = change in binding of human HNF4 alpha to DNA, retest; HNF4A-FITC DNA binding, fluorescence polarization, 1 h; shares compounds with HNF4A DNA FP; hit rate 99% among 210; activity change, % at 12.5 µM; AID 1224897; call rule not given here
An asterisk follows results filed as active; i = inactive; . = no result shown; + = active, no number. Shown are actives, neighbours in structure and some others; about 1.8% of the full set was active somewhere. Unless noted, no stated cut-off is given here; in the data, active means inhibition above about 40%; inactive means the rest.

SMILES	CSN deneddyl inh	SUMO HTRF inh	TPT1 inh	Rpn11 block	HNF4A DNA FP	SENP1 FRET inh	caTPT1 confirm	RNase T1 counter	others
CCOc1ccc(NC(=O)/C(C#N)=C/c2ccc(N3CCCC3)c(C)c2)cc1	46*	32	83*	.	74	-27	83*	89*	CSN deneddyl val=99*;MMP-2 counter-2=0;Thrombin cntr=25*
COc1cccc(C2NC(=O)N(CCCC(=O)O)C(C)=C2C(=O)OCc2ccccc2)c1 (stereo not given)	.	.	1	.	.	.	.	.
Cc1ccc(S(=O)(=O)N(CC2CO2)c2cc(Cl)ccc2Cl)cc1 (stereo not given)	3	-2	0	i	-2	-1	.	.
Cc1nc2ccc(NC(=O)N3CCCCC3)cc2nc1C	1	19	4	i	-1	11	.	.
COc1cc([C@@H]2[C@H]3CNCC=C3C(C#N)=C(N)C2(C#N)C#N)ccc1OC(C)C	17	15	34*	.	48*	-22	24*	36*	HNF4a DNA conf=56*
COc1ccc(-n2cc(C(=O)c3cc(Cl)ccc3O)cc(C#N)c2=O)cc1	-7	9	11	i	8	9	.	.
O=C(c1ccc(S(=O)(=O)N2CCCCCC2)cc1)N1CCN(c2ccccc2F)CC1	3	0	1	i	-1	2	.	.
CC(C)c1ccc(N(CC(=O)NC2CCCC2)C(=O)CCC(=O)Nc2ccccn2)cc1	2	7	0	i	-1	0	.	.
CCOc1cc(/C=C2\N=C3CCCCCN3C2=O)ccc1O	58*	-1	43*	.	49*	39*	58*	60*	SENP1 conf=56*;SENP1 kin conf=50*;HNF4a DNA conf=71*
CCOc1ccc(S(=O)(=O)/N=C(/Nc2ccc(S(N)(=O)=O)cc2)c2ccccc2)cc1	2	.	.	i	2	1	.	.
CN(C)CCN1CCN(C2CN(Cc3ccccc3)S(=O)(=O)C2)CC1 (stereo not given)	-2	.	.	i	2	0	.	.
CS(=O)(=O)Oc1ccc2c(c1)O/C(=C\c1cccc([N+](=O)[O-])c1)C2=O	0	3	.	i	2	2	.	.
CCN1/C(=C/c2ccc3cccc(C)c3[n+]2CC)Sc2ccccc21	54*	17	60*	+	107*	85	66*	76*	CSN deneddyl val=23;MMP-2 counter-2=-13;Thrombin cntr=20
Cc1ccc(NCc2ccncc2)c(Br)c1	-12	27	1	i	1	4	.	.
C=CCNc1sc(C(=O)c2ccc(Br)s2)c(N)c1C#N	30	23	28*	.	55*	-21	38*	49*	HNF4a DNA conf=51*
CCc1ccc(/C=C2/SC(N3CCOCC3)=NC2=O)cc1	2	20	-1	i	-1	-1	.	.
Cc1noc(/C=C/c2ccco2)c1S(=O)(=O)N1CCC(C(=O)N(C)Cc2ccccc2)CC1	5	33	11	i	-2	6	.	.
CCN1CCc2c(sc(NC(=O)c3ccc4ccccc4c3)c2C(N)=O)C1	31	15	65*	.	38*	-29	80*	89*	HNF4a DNA conf=65*
N#CCC(=O)N/N=C/c1ccc(N2N=C(c3ccccc3)CC2c2ccccc2)cc1 (stereo not given)	39*	0	51*	.	50*	-25	67*	78*	HNF4a DNA conf=35*
COc1ccc(N=C2NC(=O)/C(=C/c3ccc(O)c(OC)c3)S2)cc1	37*	-29	32*	+	23	36	44*	52*	Rpn11 inh conf=49*;MMP-2 counter-1=2;Thrombin FP=68*;CSN deneddyl val=64*;MMP-2 counter-2=0;Thrombin cntr=35*
COc1ccc(NC(=O)C2CC(=O)OC23CCOC(C)(C)C3)cc1 (stereo not given)	3	7	0	i	1	1	.	.
Cc1nnc(SCc2nc3ccccc3s2)n1-c1ccccc1	5	14	15	i	13	-68	.	.
CCOc1c(OC(C)=O)ccc(/C=C/c2ccc3cccc(OC(C)=O)c3n2)c1[N+](=O)[O-]	4	-4	-1	i	-1	-3	.	.
CCOC(=O)/C(C#N)=C/C=C1\C=Cc2ccccc2N1CC	44*	21	79*	.	94*	52*	83*	93*	SENP1 conf=71*;SENP1 kin conf=39*;CSN deneddyl val=99*;MMP-2 counter-2=-1;Thrombin cntr=55*;HNF4a DNA conf=101*
O=C(N/N=C/c1cc(Br)cc(Cl)c1O)c1ccc2c(c1)OCO2	100*	.	35*	+	17	-41	33*	45*	Rpn11 inh conf=198*;MMP-2 counter-1=25;Thrombin FP=13;CSN deneddyl val=-106;MMP-2 counter-2=29*;Thrombin cntr=20*
Nc1[nH]c2cc([N+](=O)[O-])ccc2c1-c1ccccn1	64*	-11	101*	.	91*	0	102*	105*	CSN deneddyl val=49;MMP-2 counter-2=-5;Thrombin cntr=44*
